Measured values as given in the EternaBench riboswitch data.

System: MS2 coat protein
Test: apparent Kd, MS2 coat protein; higher = weaker binding; RNA-MaP array; FMN 200 µM where present
How it was run: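 The apparent Kd is reported as the median of filtered per-cluster binding-curve fits. To get these curves, designs transcribed by stalled E. coli RNA polymerase on Illumina sequencing-chip clusters were titrated with SNAP-549-labelled MS2 coat protein from 0.7 or 1.5 nM, doubling to 3 µM. Titrations were run without and then with constant ligand in 100 mM Tris-HCl pH 7.5, 80 mM KCl, 4 mM MgCl2, BSA, DTT, yeast tRNA and Tween-20, and green signal was normalised to red-channel RNA signal and control-cluster median Fmax.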

[1] = designed as: OFF switch for flavin mononucleotide, no ligand
[2] = ligand present: flavin mononucleotide, designed as: OFF switch for flavin mononucleotide
[3] = designed as: ON switch for flavin mononucleotide, no ligand
[4] = ligand present: flavin mononucleotide, designed as: ON switch for flavin mononucleotide

| Sequence | apparent Kd [1] [nM] | apparent Kd [2] [nM] | apparent Kd [3] [nM] | apparent Kd [4] [nM] |
| --- | --- | --- | --- | --- |
| UCGAUGCUAGGAUAUACGUAUACCUCCACCGUUGAUUCCUCACAUGAGGAUCACCCAUGUAGAAGGAGCAUCUA | 79.8 | 137 |  |  |
| CUCAUGUUAGGAUAUGCGCUCGACCUAGUGGUCGAGCUCUAGCAGAAGGAACAUGAGGAUCACCCAUGUUUGCA | 63.3 | 19.6 |  |  |
| CUUGAAUAAGUGAGGAUAUACUGUUAGUAAUGAUUGUAGAAGGUACAUGAGGAUCACCCAUGUUUAUUCUUUAU | 15.7 | 16 |  |  |
| CAAUAACCCUCAUGUACCUGAGGACAUGAGGAUCACCCAUGUAAGGAUAUAGCCAUUAAAUCUAACUAGAAGGUAUAAAUAACC | 1090 | 552 |  |  |
| CCUACCUUCACAGGAUAUGCUAUCCUUUGGGUAGCAGAAGGGUGAUAACAUGAGGAUCACCCAUGUGGUAGGCCCGGUGACGGG |  |  | 1300 | 105 |
| AAUGUGUCAGGAUAUAGUAGACUCCUUGGAACGGUAGUCAGUUAGAAGGGACAUGAGGAUCACCCAUGUCGAGU | 19.3 | 19.6 |  |  |
| UUCUAACGAGGAUAUCGAUGGUGGAACAUGAGGAUCACCCAUGUAUGAGAUAUUGUAGUUCGAGAAGGCGUUCAGU | 42.1 | 32.5 |  |  |
| AUCAGCUCGUCAGGAUAUACGUCACUGCGUCAGCAGUGUGGUAAGAUCACAUGAGGAUCACCCAUGUAGAAGGGACUAGCUGAU | 14.8 | 294 |  |  |
| UUUGAUAGCACAGGAUAUUGUCAUUUGAGUUGUCAAGAAGGGUGUACAUGAGGAUCACCCAUGUAAUGGUUGCCUCGCUGACUU | 175 | 279 |  |  |
| GGAGAGGACAGAGGAUAUACGUGCUAGAGAUACUAGCAAAAUUUCCUCACAUGAGGAUCACCCAUGUAGAAGGCUGUCCUAUCG | 16.6 | 309 |  |  |
| AGAUCCUGAGUCAGGAUAUAGAGACGGUAGUCGGGCUAGAAGGGACAUGAGGAUCACCCAUGUGGGUUCUUGCC | 10.7 | 13.1 |  |  |
| CCUGUCGCAUGAGGAUAUGGUCAGCUUUGCUGACCAGAAGGCAUGUCGAUAGACAUGAGGAUCACCCAUGUAGUAAAGACAGGA |  |  | 831 | 57.3 |
| CGCCGACAUGAGGAUCACCCAUGUCACAACUGGUCAGGAUAUGGUAUGAAAUGGCUAUUGCCAGAAGGGACCUCAG |  |  | 40.9 | 20.4 |
| CUGUUAUAGGUCCAUUUUUUCAACAUGAGGAUCACCCAUGUGCAGGAUAUCGUGAUAAUUUUCAUCGAGAAGGGCAUAGUCACG | 24.9 | 40.1 |  |  |
| UUAUUUAGGUAGGAUAUCGAUAUUAAUUAUUAUCGAGAAGGGUCUACAUGAGGAUCACCCAUGUUAGCAUGUAU | 28.1 | 29.9 |  |  |
| CAGCUCUGAGGAUAUCCAUCCUCCUACAUGAGGAUCACCCAUGUUUCCCUCUGGGUUUUCGGAGAAGGCAGUUAUU | 238 | 459 |  |  |
| GGAAAUCAUGUAGGAUAUGCAUGGCGAAGCUACGCAGAAGGACAUGAGGAUCACCCAUGUUAUAGCGUCCGAGAAGGGAUGCAA | 40 | 218 |  |  |
| UAUUUUAACUAAGGAUAUCUGUAUUAUGUAGAAACAUGAGGAUCACCCAUGUUCUUGAUAUUAUAGGAGAAGGUAGAUGAAUAA |  |  | 6.6 | 5.72 |
| AAUAAACUCACAGGAUAUAGCAGAUGUCGCGUGAACUUACAGGCGACGAUGCUAGAAGGGUGACCACAUGAGGAUCACCCAUGU |  |  | 1200 | 142 |
| UUACUAUCACAGAAGGCUAGAUAGUAUAUAGAUGGAGGAUAUGUGACAUGAGGAUCACCCAUGUUUCACCGACAUGAGGAUCAC | 17.4 | 41.6 |  |  |
| AAACCUAUAGGAUAUACAUGAGGAUCACCCAUGUUGCGAUUUUUUAGGUAACAGAUCCGUAGAAGGGUAGGUUA | 23.8 | 57.6 |  |  |
| GUCACGAAUGUAGGAUAUCGAGUGGAUAACACUCGAGAAGGACAUGAGGAUCACCCAUGUAAAAUGAAAGAUAAUAAACGUGAC | 17.6 | 50.5 |  |  |
| UGGUACUAGGGAGGAUAUGGGAAGAUACAUGAGGAUCACCCAUGUUUAAGAAUGCCGAAAGGCAACUAGAAGGCCCUAGUACCU |  |  | 430 | 19.9 |
| UUAUUUAUGCAAGGAUAUCAAUUAUAUACACGUCCUACAUGAGGAUCACCCAUGUUUAGUUUUUUUGAGAAGGUGCAUUGUCGG |  |  | 52.1 | 44.5 |
| AAUUAUUGAUGAGGAUAUUGUGGUGAAACACGACAAGAAGGCAUUAUACACAUGAGGAUCACCCAUGUGAGCCUGAUGCAUAUA | 16.6 | 22.2 |  |  |
| GGAUGUCAAAGACAUCCAAAUCGAACAUGAGGAUCACCCAUGUAGGAUAUGCUACUCAAAGAGUAGCAGAAGGACAUGUGCUUU | 41.5 | 223 |  |  |
| GGUGCCAUGUAGAAGGCAGAUCUGAUUCAGAUCUGAGGAUAUACAUGAGGAUCACCCAUGUAAAGGCUCCGCACGAGAGUGCAA | 14.9 | 41.7 |  |  |
